This note sets out measurements from the M2OR odorant receptor database.
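Note: active if original authors judged signal statistically different from baseline.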

The assay has as its target T1, UniProt Q7TR79.
T1 sequence (whole entry): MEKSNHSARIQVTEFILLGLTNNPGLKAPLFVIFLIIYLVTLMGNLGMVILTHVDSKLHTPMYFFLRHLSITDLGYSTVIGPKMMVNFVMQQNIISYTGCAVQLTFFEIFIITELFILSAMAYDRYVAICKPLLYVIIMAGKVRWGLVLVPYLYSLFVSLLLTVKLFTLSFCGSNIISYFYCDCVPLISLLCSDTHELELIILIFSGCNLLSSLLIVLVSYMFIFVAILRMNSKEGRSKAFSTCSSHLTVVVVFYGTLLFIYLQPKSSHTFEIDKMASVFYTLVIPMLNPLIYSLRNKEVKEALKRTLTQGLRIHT
To be noted: stereoisomer not certain. A digest of the protocol:
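Each receptor–molecule pair is labelled responsive or non-responsive (inactive) according to whether the original authors judged the measured signal statistically different from baseline. The data were taken from the main text and supplementary material of published papers and checked for typos and inconsistencies. Assay methods differed by source, with transient luciferase assays in mammalian cell lines being common.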
On to `CC(C)=CCCC(C)=CCOC(=O)C(C)C`, for which the “odorant receptor agonist call” value was “inactive”.

Regarding `OCCc1ccccc1`, the “odorant receptor agonist call” value is “inactive”.

For `CC(C)CCN`, the “odorant receptor agonist call” value was “inactive”.

For the molecule `CC1CCC(C(C)C)C(=O)C1` (centres undefined), the “odorant receptor agonist call” value is “inactive”.

For the molecule `C=CC(=O)CCCCC`, the “odorant receptor agonist call” value is “inactive”.

Regarding `C=CC(=C)CCC=C(C)C`, the “odorant receptor agonist call” value was “inactive”.

Consider `CCCC=O`, for which the “odorant receptor agonist call” value was “inactive”.

For the molecule `C=C1C2CCC(C2)C1(C)C` (centres undefined), the “odorant receptor agonist call” value is “inactive”.

Consider `C=CC(C)=CCC=C(C)CCC=C(C)C`, for which the “odorant receptor agonist call” value is “inactive”.

Regarding `COc1nccnc1C`, the “odorant receptor agonist call” value is “inactive”.

With `CCCCCC(=Cc1ccccc1)C(OC)OC`, the “odorant receptor agonist call” value was “inactive”.

As for `CCSCC`, the “odorant receptor agonist call” value was “inactive”.

For `C=C(C)C1CC=C(C)CC1` (centres undefined), the “odorant receptor agonist call” value is “inactive”.

For the molecule `Cc1ccc(OC(=O)C(C)C)cc1`, the “odorant receptor agonist call” value was “inactive”.

Consider `CC=CC(=O)C1=C(C)CCCC1(C)C`, for which the “odorant receptor agonist call” value was “inactive”.

Take `CSSCc1ccco1`: the “odorant receptor agonist call” value is “inactive”.

On to `O=C(O)C1CCC1`, for which the “odorant receptor agonist call” value is “inactive”.

Regarding `CC(CC=O)CCCC(C)(C)O` (centres undefined), the “odorant receptor agonist call” value is “inactive”.

Regarding `CCCCCCC(=O)OCCCC`, the “odorant receptor agonist call” value was “inactive”.

In the case of `CCC=CCCC=CC=O`, the “odorant receptor agonist call” value was “inactive”.

Regarding `OCC=Cc1ccccc1`, the “odorant receptor agonist call” value is “inactive”.

With `CCCCCOC(=O)CC`, the “odorant receptor agonist call” value was “inactive”.

In the case of `Cc1c(C)c(C)c(C=O)c(C)c1C`, the “odorant receptor agonist call” value was “inactive”.

As for `CC(=O)C1(C)CC2=C(CCCC2(C)C)CC1C` (centres undefined), the “odorant receptor agonist call” value is “inactive”.

Turning to `CCCCCCCCCCCO`, the “odorant receptor agonist call” value was “inactive”.

On to `Cc1ccccc1OC(=O)C(C)C`, for which the “odorant receptor agonist call” value was “inactive”.

Consider `CCCCCC(C=O)=Cc1ccccc1`, for which the “odorant receptor agonist call” value is “inactive”.

As to `CC(C)=C1CCC(C)CC1=O` (centres undefined), the “odorant receptor agonist call” value was “inactive”.

As for `CCc1occc(=O)c1O`, the “odorant receptor agonist call” value is “inactive”.

Take `CCCCCOC(=O)CCC`: the “odorant receptor agonist call” value was “inactive”.

`CCCCCCC=CC=O`: the “odorant receptor agonist call” value was “inactive”.

Take `CC(=O)OCc1ccc2c(c1)OCO2`: the “odorant receptor agonist call” value is “inactive”.

As to `CCCC(C)C(=O)OCC` (centres undefined), the “odorant receptor agonist call” value was “inactive”.

With `CC(C)CS`, the “odorant receptor agonist call” value was “inactive”.
